The source made the active and inactive calls.
Experiments:
Assay type in all cases: functional, organism-based
Design in all cases: dose 10 mg/kg
Conditions in all cases: C57Bl/6
Mus musculus [1] = experiment: Antiinflammatory activity against trinitrobenzenesulfonic acid-induced colitis in human PXR expressing transgenic C57/BL6 mouse assessed as decrease in colonic myeloperoxidase activity at 10 mg/kg, po qd after 5 days using trimethylbenzidine as substrate by spectrophotometry
Summary of the method: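 Colon myeloperoxidase from TNBS-colitic hPXR mice given oral 10 mg/kg daily. Colon was lysed in T-PER and minced, then centrifuged at 10,000g for 15 min at 4 °C. After two freeze/thaw cycles, MPO in the homogenate was measured spectrophotometrically with TMB substrate and normalized to protein. Mean ± SE, 6–7 mice/group.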

Mus musculus [2] = experiment: Antiinflammatory activity against trinitrobenzenesulfonic acid-induced colitis in human PXR expressing transgenic C57/BL6 mouse assessed as decrease in presence of indurations in colon at 10 mg/kg, po qd administered 3 days before TNBS challenge measured after 7 days
Summary of the method: (§1)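 hPXR male mice were fasted 16 h and given TNBS intrarectally (0.5 mg/mouse in 50% ethanol). Oral 10 mg/kg once daily (DMSO stock diluted in 1% methylcellulose) began 3 days before TNBS; vehicle controls received 1% methylcellulose. Four days after TNBS, colon macroscopic appearance was graded blind for induration, edema, thickness and mucosal hemorrhage. n = 6–7.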

Mus musculus [3] = experiment: Antiinflammatory activity against trinitrobenzenesulfonic acid-induced colitis in human PXR expressing transgenic C57/BL6 mouse assessed as increase in IL-10 protein level in colon at 10 mg/kg, po qd after 5 days by ELISA
Summary of the method: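 TNFα and IL-10 were measured by ELISA in colon homogenates (T-PER lysis, 10,000g for 15 min at 4 °C) from TNBS-colitic hPXR mice. Mice were dosed orally at 10 mg/kg once daily in DMSO/1% methylcellulose, starting 3 days before intrarectal TNBS (0.5 mg/mouse). Values were normalized to protein; mean ± SE, 6–7 mice/group.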

Mus musculus [4] = experiment: Antiinflammatory activity against trinitrobenzenesulfonic acid-induced colitis in human PXR expressing transgenic C57/BL6 mouse assessed as decrease in microscopic colon damage at 10 mg/kg, po qd administered 3 days before TNBS challenge measured after 7 days
Summary of the method: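 Microscopic colon damage in the prophylactic TNBS model in hPXR mice: oral 10 mg/kg daily, in DMSO/1% methylcellulose, from 3 days before intrarectal TNBS (0.5 mg/mouse in 50% ethanol). Colons were collected at day 4 post-TNBS, formalin-fixed, paraffin-embedded and H&E-stained, then graded blind on a 0–4 scale (leukocyte infiltration, vascular density, wall thickening, goblet cell loss). n = 6–7.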

Mus musculus [5] = experiment: Antiinflammatory activity against trinitrobenzenesulfonic acid-induced colitis in human PXR expressing transgenic C57/BL6 mouse assessed as decrease in appearance of submucosal edema in colon at 10 mg/kg, po qd administered 3 days before TNBS challenge measured after 7 days by haematoxylin/eosin staining
Summary of the method: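 TNBS colitis in male hPXR mice (human PXR on mouse PXR-null background). After a 16 h fast and light ketamine/xylazine i.p. anesthesia, mice received TNBS 0.5 mg/mouse in 50% ethanol intrarectally by catheter. Dosing was 10 mg/kg orally once daily, dissolved in DMSO and diluted in 1% methylcellulose, starting 3 days before TNBS. Colons were taken 4 days after TNBS and stained with H&E. n = 6–7.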

Mus musculus [6] = experiment: Antiinflammatory activity against trinitrobenzenesulfonic acid-induced colitis in human PXR expressing transgenic C57/BL6 mouse assessed as decrease in weight loss at 10 mg/kg, po qd administered 3 days before TNBS challenge measured after 7 days
Summary of the method: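 Clinical read-outs in hPXR mice with TNBS colitis (0.5 mg/mouse intrarectally in 50% ethanol after a 16 h fast). Oral dosing at 10 mg/kg once daily (DMSO diluted in 1% methylcellulose) started 3 days before TNBS. Diarrhea was scored and body weight recorded, weight expressed as delta percentage versus the day before TNBS; sacrifice was 4 days after TNBS. n = 6–7.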

Mus musculus [7] = experiment: Antiinflammatory activity against trinitrobenzenesulfonic acid-induced colitis in human PXR expressing transgenic C57/BL6 mouse assessed as decrease in edema of colon at 10 mg/kg, po qd administered 3 days before TNBS challenge measured after 7 days; summary of the method: as §1
Mus musculus [8] = experiment: Antiinflammatory activity against trinitrobenzenesulfonic acid-induced colitis in human PXR expressing transgenic C57/BL6 mouse assessed as decrease in INF-gamma protein level in colon at 10 mg/kg, po qd after 5 days
Mus musculus [9] = experiment: Antiinflammatory activity against trinitrobenzenesulfonic acid-induced colitis in human PXR expressing transgenic C57/BL6 mouse assessed as induction of CYP3A11 mRNA expression in colon at 10 mg/kg, po qd after 5 days by quantitative RT-PCR
Summary of the method: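 Cyp3A11 mRNA in colon of TNBS-colitic hPXR mice was measured by SYBR Green qPCR (50 ng template, 0.2 μM primers). Cycling was 95 °C for 2 min, then 40 cycles of 95/55/72 °C, with each reaction run in triplicate. Expression was calculated by ΔΔCT against GAPDH relative to untreated control. Mean ± SE, 5 mice/group.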

Mus musculus [10] = experiment: Antiinflammatory activity against trinitrobenzenesulfonic acid-induced colitis in human PXR expressing transgenic C57/BL6 mouse assessed as decrease in microscopic colon damage at 10 mg/kg, ip qd administered 3 days before TNBS challenge measured after 7 days
Summary of the method: (§2)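 Male hPXR mice (human PXR on mouse PXR-null background). Fasted 16 h and lightly anaesthetised with ketamine/xylazine, then given TNBS 0.5 mg/mouse in 50% ethanol intrarectally in 150 μL. Drug was dissolved in DMSO, diluted in 1% methylcellulose and given i.p. once daily for 3 days before TNBS. Vehicle controls received methylcellulose. Mice were sacrificed 4 days after TNBS; n = 6–7 per group.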

Mus musculus [11] = experiment: Antiinflammatory activity against trinitrobenzenesulfonic acid-induced colitis in human PXR expressing transgenic C57/BL6 mouse assessed as decrease in weight loss at 10 mg/kg, ip administered on day 1 after TNBS challenge measured after 5 days
Summary of the method: (§3)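 Therapeutic protocol in male hPXR mice. Colitis was induced with intrarectal TNBS 0.5 mg/mouse in 50% ethanol after a 16 h fast and light ketamine/xylazine anaesthesia. Drug at 10 mg/kg was given once daily from day 1 after TNBS. Mice were sacrificed 5 days after TNBS; n = 4–6 per group.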

Mus musculus [12] = experiment: Antiinflammatory activity against trinitrobenzenesulfonic acid-induced colitis in human PXR expressing transgenic C57/BL6 mouse assessed as decrease in INF-gamma protein level in colon at 10 mg/kg, ip qd after 5 days
Mus musculus [13] = experiment: Antiinflammatory activity against trinitrobenzenesulfonic acid-induced colitis in human PXR expressing transgenic C57/BL6 mouse assessed as decrease in thickening of colon wall at 10 mg/kg, ip administered on day 1 after TNBS challenge measured after 5 days by microscopically; summary of the method: as §3
Mus musculus [14] = experiment: Antiinflammatory activity against trinitrobenzenesulfonic acid-induced colitis in human PXR expressing transgenic C57/BL6 mouse assessed as decrease in edema of colon at 10 mg/kg, ip qd administered 3 days before TNBS challenge measured after 7 days; summary of the method: as §2
Mus musculus [15] = experiment: Antiinflammatory activity against trinitrobenzenesulfonic acid-induced colitis in human PXR expressing transgenic C57/BL6 mouse assessed as decrease in thickness of colon at 10 mg/kg, ip qd administered 3 days before TNBS challenge measured after 7 days; summary of the method: as §2

Measured: Activity

CO[C@H]1/C=C/O[C@@]2(C)Oc3c(C)c(O)c4c(O)c(c5c(nc6cc(C)ccn65)c4c3C2=O)NC(=O)/C(C)=C\C=C\[C@H](C)[C@H](O)[C@@H](C)[C@@H](O)[C@@H](C)[C@H](OC(C)=O)[C@@H]1C [RIFAXIMIN]
not listed: Mus musculus [10] | Mus musculus [11] | Mus musculus [12] | Mus musculus [13] | Mus musculus [14] | Mus musculus [15]
active: all other assays above

C[C@H](CCCOS(=O)(=O)O)[C@H]1CC[C@H]2[C@@H]3CC[C@H]4C[C@H](OS(=O)(=O)O)[C@@H](OS(=O)(=O)O)C[C@]4(C)[C@H]3CC[C@]12C [SOLOMONSTEROL A]
active: Mus musculus [10] | Mus musculus [11] | Mus musculus [12] | Mus musculus [13] | Mus musculus [14] | Mus musculus [15]

Reference: ChEMBL document CHEMBL1799920, “Total synthesis and pharmacological characterization of solomonsterol A, a potent marine pregnane-X-receptor agonist endowed with anti-inflammatory activity” (J Med Chem, 2011)
